Experimental data: ChEMBL document CHEMBL2021854, “2-Aminopyrimidine based 4-aminoquinoline anti-plasmodial agents. Synthesis, biological activity, structure-activity relationship and mode of action studies” (Eur J Med Chem, 2012)

Experiments:
[1] = test system: Plasmodium falciparum; assay: Antiplasmodial activity chloroquine-sensitive Plasmodium falciparum 3D7 infected in human A+ erythrocytes assessed as inhibition of [3H]-hypoxanthine incorporation after 24 hrs by scintillation counting; assay type: functional, organism-based
[2] = test system: Plasmodium falciparum; assay: Antiplasmodial activity chloroquine-resistant Plasmodium falciparum K1 infected in human A+ erythrocytes assessed as inhibition of [3H]-hypoxanthine incorporation after 24 hrs by scintillation counting; assay type: functional, organism-based
[3] = test system: Plasmodium falciparum; assay: Resistant factor, ratio of IC50 for chloroquine-resistant Plasmodium falciparum K1 to IC50 for chloroquine-sensitive Plasmodium falciparum 3D7; assay type: functional
Outline: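 Resistance factor computed as IC50 against K1 divided by IC50 against 3D7, both from the [3H]hypoxanthine incorporation assay.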

[4] = Inhibition of beta-hematin formation assessed as Ferriprotoporphyrin IX biomineralisation at 1 mg/ml after 24 hrs; assay type: functional
Outline: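 Hemin chloride (0.5 mg/ml in DMSO) mixed with 0.5 M sodium acetate buffer pH 4.4 and drug or solvent control, incubated 37 °C for 24 h. Pellet washed with DMSO to remove unreacted hemin, dissolved in 0.1 N NaOH, absorbance read at 405 nm; percent inhibition relative to control. Highest concentration tested 1 mg/ml.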

[5] = test system: MDCK; assay: Cytotoxicity against MDCK cells assessed as cell viability by colorimetric formazan-based MTS assay; parameters: species or system Canis lupus familiaris; conditions: dog, mdck
Outline: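 Cytotoxicity on MDCK cells; 50% cytotoxic concentration from cell viability measured by colorimetric formazan-based MTS assay.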

[6] = Cytotoxicity against MDCK cells assessed as minimum compound concentration required to causes microscopically detectable alteration of normal cell morphology; assay type: cell-based, Canis lupus familiaris; conditions: dog
Outline: (§1)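 Confluent, non-proliferating cell cultures were exposed to the compounds. The endpoint was the minimum concentration producing a microscopically detectable alteration of normal cell morphology.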

[7] = test system: Influenza A virus; assay: Antiviral activity against Influenza A virus H1N1 infected in MDCK cells assessed as reduction visual scoring of virus-induced cytopathogenicity after 4 days; assay type: functional, organism-based; conditions: 96 h
Outline: (§2)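 MDCK monolayers infected with 100 CCID50 of influenza A (H1N1 or H3N2) or influenza B, with varying compound concentrations. Cytopathicity read when untreated infected controls reached complete CPE.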

[8] = test system: Influenza A virus; assay: Antiviral activity against Influenza A virus H3N2 infected in MDCK cells assessed as reduction visual scoring of virus-induced cytopathogenicity after 4 days; assay type: functional, organism-based; conditions: 96 h; outline: as §2
[9] = test system: Influenza B virus; assay: Antiviral activity against Influenza B virus infected in MDCK cells assessed as reduction visual scoring of virus-induced cytopathogenicity after 4 days; assay type: functional, organism-based; conditions: 96 h; outline: as §2
[10] = test system: Influenza A virus; assay: Antiviral activity against Influenza A virus H1N1 infected in MDCK cells assessed as inhibition of virus-induced cytopathogenicity after 4 days by colorimetric formazan-based MTS assay; assay type: functional, organism-based; conditions: 96 h
[11] = test system: Influenza A virus; assay: Antiviral activity against Influenza A virus H3N2 infected in MDCK cells assessed as inhibition of virus-induced cytopathogenicity after 4 days by colorimetric formazan-based MTS assay; assay type: functional, organism-based; conditions: 96 h
[12] = test system: Influenza B virus; assay: Antiviral activity against Influenza B virus infected in MDCK cells assessed as inhibition of virus-induced cytopathogenicity after 4 days by colorimetric formazan-based MTS assay; assay type: functional, organism-based; conditions: 96 h
[13] = test system: Vesicular stomatitis virus; assay: Antiviral activity against Vesicular stomatitis virus infected in HEL cells assessed as inhibition of virus-induced cytopathogenicity after 4 days; assay type: functional, organism-based; conditions: 96 h
Outline: (§3)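 Confluent HEL or HeLa monolayers infected with 100 CCID50 of virus in the presence of varying compound concentrations.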

[14] = Cytotoxicity against human HEL cells assessed as minimum compound concentration required to causes microscopically detectable alteration of normal cell morphology; assay type: cell-based; outline: as §1
[15] = test system: HeLa; assay: Cytotoxicity against human HeLa cells assessed as cell viability by colorimetric formazan-based MTS assay
[16] = Cytotoxicity against cat CRFK cells assessed as cell viability by colorimetric formazan-based MTS assay; parameters: species or system Felis catus; conditions: CRFK cells
[17] = test system: Feline infectious peritonitis virus; assay: Antiviral activity against FIPV infected in cat CRFK cells assessed as inhibition of virus-induced cytopathic effect after 4 days by colorimetric formazan-based MTS assay; assay type: functional, cell-based; conditions: Alphacoronavirus 1, CRFK, 96 h
[18] = test system: Felid alphaherpesvirus 1; assay: Antiviral activity against Feline herpesvirus infected in cat CRFK cells assessed as inhibition of virus-induced cytopathic effect after 4 days by colorimetric formazan-based MTS assay; assay type: functional, organism-based; conditions: Felid alphaherpesvirus 1, CRFK, 96 h
[19] = test system: Human alphaherpesvirus 3; assay: Antiviral activity against […] expressing thymidine kinase infected in HEL cells assessed as reduction of virus plaque formation after 4 days; assay type: functional, cell-based; conditions: Human alphaherpesvirus 3, strain Oka vaccine, 96 h
[20] = Cytotoxicity against african green monkey Vero cells assessed as minimum compound concentration required to causes microscopically detectable alteration of normal cell morphology; assay type: cell-based; conditions: chlorocebus sabaeus; outline: as §1
[21] = test system: Human respirovirus 3; assay: Antiviral activity against Parainfluenza-3 virus infected in african green monkey Vero cells assessed as inhibition of virus-induced cytopathogenicity after 4 days; assay type: functional, organism-based; conditions: Human respirovirus 3, Vero, 96 h
Outline: (§4)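 Confluent HEL, Vero or HeLa monolayers were inoculated with 100 CCID50 of virus in the presence of varying concentrations of compound. Cytopathicity was scored when it reached completion in untreated, virus-infected control cultures.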

[22] = test system: Mammalian orthoreovirus 1; assay: Antiviral activity against Reovirus-1 infected in african green monkey Vero cells assessed as inhibition of virus-induced cytopathogenicity after 4 days; assay type: functional, organism-based; conditions: Mammalian orthoreovirus 1, Vero, 96 h; outline: as §4
[23] = test system: Sindbis virus; assay: Antiviral activity against Sindbis virus infected in african green monkey Vero cells assessed as inhibition of virus-induced cytopathogenicity after 4 days; assay type: functional, organism-based; conditions: 96 h; outline: as §4
[24] = test system: Coxsackievirus B4; assay: Antiviral activity against Coxsackie virus B4 infected in african green monkey Vero cells assessed as inhibition of virus-induced cytopathogenicity after 4 days; assay type: functional, organism-based; conditions: Enterovirus B, 96 h; outline: as §4
[25] = test system: Punta Toro virus; assay: Antiviral activity against Punta Toro virus infected in african green monkey Vero cells assessed as inhibition of virus-induced cytopathogenicity after 4 days; assay type: functional, organism-based; conditions: 96 h; outline: as §4
[26] = Cytotoxicity against human HeLa cells assessed as minimum compound concentration required to causes microscopically detectable alteration of normal cell morphology; assay type: cell-based; outline: as §1
[27] = test system: Vesicular stomatitis virus; assay: Antiviral activity against Vesicular stomatitis virus infected in HeLa cells assessed as inhibition of virus-induced cytopathogenicity after 4 days; assay type: functional, organism-based; conditions: 96 h; outline: as §3
[28] = test system: Coxsackievirus B4; assay: Antiviral activity against Coxsackie virus B4 infected in human HeLa cells assessed as inhibition of virus-induced cytopathogenicity after 4 days; assay type: functional, organism-based; conditions: Enterovirus B, 96 h; outline: as §4
[29] = test system: Respiratory syncytial virus; assay: Antiviral activity against Respiratory syncytial virus infected in human HeLa cells assessed as inhibition of virus-induced cytopathogenicity after 4 days; assay type: functional, organism-based; conditions: 96 h; outline: as §4
[30] = test system: Human alphaherpesvirus 1; assay: Antiviral activity against HSV1 KOS infected in HEL cells assessed as inhibition of virus-induced cytopathogenicity after 4 days; assay type: functional, organism-based; conditions: Human alphaherpesvirus 1, KOS, 96 h; outline: as §3
[31] = test system: Human alphaherpesvirus 2; assay: Antiviral activity against HSV2 G infected in HEL cells assessed as inhibition of virus-induced cytopathogenicity after 4 days; assay type: functional, organism-based; conditions: Human alphaherpesvirus 2, strain G, 96 h; outline: as §4
[32] = test system: Human betaherpesvirus 5; assay: Antiviral activity against Cytomegalovirus AD-169 infected in HEL cells assessed as inhibition of virus plaque formation after 4 days; assay type: functional, organism-based; conditions: Human betaherpesvirus 5, AD169, HEL, 96 h
[33] = test system: Human betaherpesvirus 5; assay: Antiviral activity against Human cytomegalovirus Davis infected in HEL cells assessed as inhibition of virus plaque formation after 4 days; assay type: functional, organism-based; conditions: Human betaherpesvirus 5, Davis, 96 h

Cc1nc(NCCCCNc2ccnc3cc(Cl)ccc23)nc(-c2cccc([N+](=O)[O-])c2)c1C(=O)OC(C)C
IC50 [1]: 697 nM
IC50 [2]: 192 nM
Ratio IC50 [3]: 0.2756
inhibition [4]: 92%

NC12CC3CC(CC(C3)C1)C2 [AMANTADINE]
CC50 [5]: > 200 µM
MCC [6]: > 200 µM
EC50 [7]: 89 µM
EC50 [8]: 5 µM
EC50 [9]: > 200 µM
EC50 [10]: 154 µM
EC50 [11]: 4.1 µM
EC50 [12]: > 200 µM

C[C@H]1[C@H](OC(=O)CCC(=O)O)O[C@@H]2O[C@@]3(C)CC[C@H]4[C@H](C)CC[C@@H]1[C@@]24OO3 [ARTESUNATE]
IC50 [1]: 5.3 nM
IC50 [2]: 2.8 nM
Ratio IC50 [3]: 0.5418

Nc1nc(O)c2ncn(COC(CO)CO)c2n1 [GANCICLOVIR]
EC50 [13]: > 100 µM
MCC [14]: > 100 µM
CC50 [15]: 222 µM
CC50 [16]: > 100 µM
EC50 [17]: > 100 µM
EC50 [18]: 4.1 µM

O=c1[nH]c(=O)n([C@H]2C[C@H](O)[C@@H](CO)O2)cc1/C=C/Br [BRIVUDINE]
EC50 [13]: > 250 µM
MCC [14]: > 250 µM
CC50 [15]: 362 µM
EC50 [19]: 19 nM

CCOC(=O)c1c(C)nc(NCCCCCCCCCCCCNc2ccnc3cc(Cl)ccc23)nc1-c1ccccc1
IC50 [1]: 265 nM
IC50 [2]: 854 nM
Ratio IC50 [3]: 3.22

Cc1nc(NCCCNc2ccnc3cc(Cl)ccc23)nc(-c2ccccc2[N+](=O)[O-])c1C(=O)OC(C)C
IC50 [1]: 1960 nM
IC50 [2]: 229 nM
Ratio IC50 [3]: 0.1173
inhibition [4]: 89%

Nc1nc2c(ncn2COCCO)c(=O)[nH]1 [ACYCLOVIR]
EC50 [13]: > 250 µM
MCC [14]: > 250 µM
CC50 [15]: 541 µM

CC(N)C12CC3CC(CC(C3)C1)C2 (stereo not drawn) [RIMANTADINE]
MCC [6]: > 200 µM
EC50 [8]: > 200 µM
EC50 [9]: > 200 µM
EC50 [11]: > 200 µM
EC50 [12]: > 200 µM

CCOC(=O)c1c(C)nc(NCCCC(C)CNc2ccnc3cc(Cl)ccc23)nc1-c1ccccc1 (stereo not drawn)
IC50 [1]: 287 nM
IC50 [2]: 860 nM
Ratio IC50 [3]: 3

CCOC(=O)c1c(C)nc(NCCCCCCCCCCNc2ccnc3cc(Cl)ccc23)nc1-c1ccccc1
IC50 [1]: 1780 nM
IC50 [2]: 488 nM
Ratio IC50 [3]: 0.2744

CCOC(=O)c1c(C)nc(NCC(C)Nc2ccnc3cc(Cl)ccc23)nc1-c1ccccc1 (stereo not drawn)
IC50 [1]: 15900 nM
IC50 [2]: 28100 nM
Ratio IC50 [3]: 1.7683
inhibition [4]: 35%

Nc1ncnc2c1ncn2C[C@H](O)CO [(S)-DHPA]
MCC [20]: > 250 µM
EC50 [21]: > 250 µM
EC50 [22]: 250 µM
EC50 [23]: > 250 µM
EC50 [24]: > 250 µM
EC50 [25]: > 250 µM
MCC [26]: > 250 µM
EC50 [27]: 22 µM
EC50 [28]: 29 µM
EC50 [29]: 6 µM

CC(=O)N[C@H]1[C@@H](OP(=O)(O)OP(=O)(O)OC[C@H]2O[C@@H](n3ccc(=O)[nH]c3=O)[C@H](O)[C@@H]2O)O[C@H](CO)[C@@H](O)[C@@H]1O[C@@](C)(OP(=O)(O)O)C(=O)O
CC50 [16]: 15.8 µg/mL
EC50 [17]: 1.5 µg/mL
EC50 [18]: 0.8 µg/mL

Nc1ccn(C[C@@H](CO)OCP(=O)(O)O)c(=O)n1 [CIDOFOVIR]
EC50 [30]: 900 nM
EC50 [31]: 900 nM
EC50 [13]: > 250 µM
MCC [14]: > 317 µM
EC50 [32]: 369 nM
EC50 [33]: 102 nM
CC50 [15]: 50.8 µM

CCOC(=O)c1c(C)nc(Nc2ccc(Nc3ccnc4cc(Cl)ccc34)cc2)nc1-c1ccccc1
IC50 [1]: 644 nM
IC50 [2]: 6190 nM
Ratio IC50 [3]: 9.6
inhibition [4]: 100%

N[C@H]1C(C(=O)O)=CC=C[C@@H]1O
CC50 [16]: > 100 µg/mL
EC50 [17]: 8.1 µg/mL
EC50 [18]: 5.2 µg/mL

CCOC(=O)c1c(C)nc(NCCCCCCCCNc2ccnc3cc(Cl)ccc23)nc1-c1ccccc1
IC50 [1]: 252 nM
IC50 [2]: 516 nM
Ratio IC50 [3]: 2.047
inhibition [4]: 56%

CCOC(=O)c1c(C)nc(NCCCCCCCNc2ccnc3cc(Cl)ccc23)nc1-c1ccccc1
IC50 [1]: 1130 nM
IC50 [2]: 618 nM
Ratio IC50 [3]: 0.544
inhibition [4]: 89%

CCOC(=O)c1c(C)nc(Nc2ccccc2Nc2ccnc3cc(Cl)ccc23)nc1-c1ccccc1
IC50 [1]: 14800 nM
IC50 [2]: 27300 nM
Ratio IC50 [3]: 1.842
inhibition [4]: 53%

Cc1nc(NCCCNc2ccnc3cc(Cl)ccc23)nc(-c2ccc([N+](=O)[O-])cc2)c1C(=O)OC(C)C
IC50 [1]: 500 nM
IC50 [2]: 176 nM
Ratio IC50 [3]: 0.3518
inhibition [4]: 94%
